This is a sample that favours compounds with a hit; in the whole collection about 1.5% have one here.
LANA-H2B inh: blocks KSHV LANA binding to histone H2A/H2B; Q9QR71; cell-free LANA-H2A/H2B peptide, fluorescence polarization; inhibition, % (test concentration not listed); hit rate 0.6% among 320,000; AID 2629; in the data active = inhibition mostly above about 10%, no sharp cut-off; inactive = mostly below about 6.7%
EBNA-1 inh: blocks EBNA-1 binding to DNA; EBNA-1 DNA binding, fluorescence polarization; inhibition, % at 14.8 µM; hit rate 0.34% among 300,000; AID 1950; in the data active = inhibition above about 28%
HNF4A DNA FP: change in binding of human HNF4 alpha to DNA; P41235; HNF4a-FITC DNA binding, fluorescence polarization, 1 h; activity change, % at 10 µM; hit rate 0.3% among 360,000; in the data active = activity change above about 30%, passing the limit was not always enough
CSN deneddyl inh: CSN deneddylation inhibition; Purified CSN, SCF-Nedd8-OG deneddylation, fluorescence polarization; inhibition, % at 12.5 µM; hit rate 0.38% among 360,000; AID 651999;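 active = pattern-corrected inhibition above about 35%, with an unprinted fluorescence ratio check between 0.5 and 1.5, limit read from the data, passing the limit was not always enough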;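 also: 0% = enzyme with substrate and 100% = substrate without enzyme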
Target sequence (Q92905 whole entry, looked up, one chain of several): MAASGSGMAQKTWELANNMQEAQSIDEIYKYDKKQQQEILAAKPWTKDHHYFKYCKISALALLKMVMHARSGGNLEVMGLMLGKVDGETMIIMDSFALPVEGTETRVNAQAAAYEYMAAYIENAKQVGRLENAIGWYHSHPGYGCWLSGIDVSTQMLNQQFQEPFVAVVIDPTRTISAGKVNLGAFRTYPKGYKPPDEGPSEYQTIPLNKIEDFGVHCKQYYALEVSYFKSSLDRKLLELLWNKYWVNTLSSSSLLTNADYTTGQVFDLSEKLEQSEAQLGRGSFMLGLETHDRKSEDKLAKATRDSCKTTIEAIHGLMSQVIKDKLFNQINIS
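Test system: purified human Csn5 enzyme expressed in HEK293T cells. Amount: 0.24 nM enzyme. Reagent: SCFSkp2-Nedd8OG substrate at 10 nM final. Schedule: 90 min incubation of compound, enzyme and substrate at room temperature. Detection: fluorescence polarization. Read-out: % inhibition of substrate cleavage by Csn5.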
ZTA DNA inh: ZTA (EBV) inhibition in EBNA-1 counter-screen; ZTA-DNA binding, fluorescence polarization; inhibition, % at 11 µM; AID 2234; P03206; hit rate 0.15% among 320,000; in the data active = inhibition above about 33%
Target sequence (P03206 whole entry, looked up): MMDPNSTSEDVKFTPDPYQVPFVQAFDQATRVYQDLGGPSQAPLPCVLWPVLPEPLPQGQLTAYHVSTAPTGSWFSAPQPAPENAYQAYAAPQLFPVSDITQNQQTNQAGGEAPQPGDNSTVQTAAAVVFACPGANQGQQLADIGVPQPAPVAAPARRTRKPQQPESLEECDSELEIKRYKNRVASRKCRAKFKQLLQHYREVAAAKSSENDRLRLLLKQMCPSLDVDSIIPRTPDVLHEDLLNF
A1 inh: inhibitors of the anti-apoptotic protein A1, read as caspase activation | caspase activation, % (concentration not given with the values) | hit rate 0.066% among 330,000 | MEF A1-2A-BIM cells, Caspase-Glo 3/7 luminescence, 3 h; percent of clofoctol response, vehicle zero;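 active = over half of replicate activation scores above 10%, or exactly half above 10 with the replicate mean above 10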
CSN deneddyl val: Csn5 (human) deneddylation inhibition, single-concentration validation. AID 720654. shares compounds with CSN deneddyl inh. hit rate 62% among 540. inhibition, % at 16.6 µM. Csn5 deneddylation of SCF-Nedd8OG, fluorescence polarization, 90 min; in the data active = inhibition above about 50%;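 also: 0% = DMSO with enzyme and 100% = no enzyme wells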
MMP-2 counter: counter-screen for CSN deneddylation inhibitors: human MMP-2 inhibition | shares compounds with CSN deneddyl inh | recombinant MMP-2, FRET substrate fluorescence, 60 min | inhibition, % at 16.6 µM | hit rate 33% among 540 | AID 720655;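 active = corrected plate-normalized z-score of 5 or more, or -5 or less, or inhibition of 15% or more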;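 also: plate controls were DMSO wells with enzyme for no effect and buffer wells lacking MMP-2 for full effect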
Thrombin counter: blocks bovine thrombin in a CSN deneddylation counter-screen | AID 720656 | bovine thrombin cleavage of Ub4-pepOG, fluorescence polarization | shares compounds with CSN deneddyl inh | hit rate 49% among 540 | inhibition, % at 16.6 µM;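 active = inhibition at or above a set limit, with a fluorescence interference ratio between 0.5 and a set maximum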
Starred values were filed as active, the others as inactive; x = no result shown; + = active, no number.

SMILES	LANA-H2B inh	EBNA-1 inh	HNF4A DNA FP	CSN deneddyl inh	ZTA DNA inh	A1 inh	CSN deneddyl val	MMP-2 counter	Thrombin counter
Nc1cccc2c1C(=O)N(C(=O)/C=C/c1ccc(F)cc1)C2=O	-4	-7	-6	37*	-9	0	69*	9	4
O=C(CSc1nnc(-c2ccco2)o1)c1ccccc1	6	4	2	9	-2	0	x	x	x
O=C(CNC(=O)N1CC(=O)Nc2ccccc21)NCCCc1ccccc1	x	x	5	1	x	x	x	x	x
Cc1cc(/C=C2/SC(=S)N(c3cccc(Cl)c3)C2=O)c(C)n1-c1cccnc1	4	-1	43*	47*	6	0	128*	-1	8
C=C(C)c1cccc(C(C)(C)NC(=O)NC2CC(C)(C)NC(C)(C)C2)c1	-5	-4	3	2	6	1	x	x	x
O=[N+]([O-])c1ccc(C2=NN(c3ccccc3)C(c3ccco3)C2)cc1 (stereo not drawn)	x	x	78	63*	x	x	176*	-12	19
O=C(CSc1nnc(Nc2ccccc2)s1)NCC1CCCO1 (stereo not drawn)	0	x	0	2	14	1	x	x	x
COc1ccc(S(=O)(=O)N2CCOCC2)cc1NC(=O)COc1ccc2c(C)cc(=O)oc2c1	-2	x	7	-3	x	0	x	x	x
CCC(C)n1c(NC(=O)c2ccccc2)c(C#N)c2nc3ccccc3nc21 (stereo not drawn)	-11	-5	33*	50*	2	1	156*	-12	54*
COc1ccc(OCCn2cc(/C=C(\C#N)C(=O)NCc3ccco3)c3ccccc32)cc1	2	25	7	4	17	0	x	x	x
NCc1cc2c3c(c1)CCCN3CCC2	-6	8	11	63*	-7	0	88*	-10	-8
O=C1C(=C(I)I)c2ccccc2-c2ccccc21	x	x	0	52*	x	x	63*	10	-36
Cc1cc(NC(=O)CSc2nc(-c3ccccc3)cs2)no1	6	-5	-1	-6	0	-2	x	x	x
CCCc1cc(=O)oc2cc(OCC(=O)Nc3ccc(S(N)(=O)=O)cc3)ccc12	1	-14	-34	104*	6	1	-3	46*	32*
CS(=O)(=O)Cc1ccc(C(=O)N(CCc2ccccc2)Cc2ccccc2)cc1	2	7	3	4	3	-1	x	x	x
COC(=O)CNC(=O)CNC(=O)c1nn(-c2ccc(OC)c(Cl)c2)c(=O)c2ccccc12	-4	-11	-4	0	-2	0	x	x	x
COc1ccc(/C=N/N2C(=O)CSC2=S)cc1Br	1	4	61*	58*	-5	0	51*	5	54*
Fc1ccc(-n2cc(CNCCc3cccnc3)c(-c3ccccc3Cl)n2)cc1	-4	-3	-1	-1	-21	0	x	x	x
CC1=Nc2ccccc2/C1=C/c1sc(=N)n(-c2nccs2)c1O	1	-5	36	44*	2	0	48	17*	43*
Cc1cc(C)n(CC(=O)NNC(=O)COc2ccc(Br)cc2F)n1	4	x	-2	-3	x	-1	x	x	x
C[C@@H]1CCCCO[C@@H](CN(C)S(C)(=O)=O)[C@@H](C)CN([C@H](C)CO)C(=O)c2cc(N(C)C)ccc2O1	x	x	4	5	x	x	x	x	x
C=CC[C@@H](CC(=O)NCCO)C(=O)N[C@@H](COC(=O)[C@@H](CC=C)Cc1ccc(F)cc1)Cc1c[nH]c2ccccc12	0	x	2	-1	x	0	x	x	x
O=C(OCCN1C(=O)c2ccccc2C1=O)c1cc(S(=O)(=O)N2CCOCC2)ccc1Cl	0	-9	-1	1	0	1	x	x	x
Cc1ccc(C(=O)O)cc1-c1ccc(/C=C2/NC(=O)N(c3ccccc3)C2=O)o1	-3	13	-24	41*	10	0	x	9	21*
O=C(Nc1ccc2oc(-c3ccccc3F)nc2c1)c1ccc([N+](=O)[O-])o1	2	x	3	40*	x	0	103*	16*	2
SMILES	LANA-H2B inh	EBNA-1 inh	HNF4A DNA FP	CSN deneddyl inh	ZTA DNA inh	A1 inh	CSN deneddyl val	MMP-2 counter	Thrombin counter
O=C1N=C(N2CCOCC2)S/C1=C/c1ccc(-c2ccc(F)cc2)o1	-5	-1	8	6	-7	1	x	x	x
O=C(CSc1nc2c([nH]c3ccccc32)c(=O)n1-c1ccccc1)N1CCOCC1	-2	18	-3	1	-10	0	x	x	x
CC1=C(C(=O)OC(C)C)C(c2ccc(Cl)cc2)n2c(sc(=Cc3ccc(OCC(=O)O)cc3)c2=O)=N1 (stereo not drawn)	x	x	-15	84*	x	x	21	10	26*
COc1ccc(S(=O)(=O)N2CCN(C(=O)C3COc4ccccc4O3)CC2)cc1 (stereo not drawn)	-4	x	-48	45*	9	0	x	8	16*
CCN(CC)c1ncnc2c1ncn2[C@H]1CN(Cc2ccc(-c3ccccc3)cc2)C[C@@H](CO)O1	x	x	-1	-3	x	x	x	x	x
Cc1cc(C)n(-c2ccc(C(=O)OCn3nnc4ccccc4c3=O)cc2)n1	8	6	-2	3	4	0	x	x	x
Cc1ccc(C(=O)CSc2ccc(-c3ccccc3)nn2)cc1	2	-11	1	-8	-2	-1	x	x	x
Cc1cc(/C=C2\SC(=S)NC2=O)c(C)n1-c1cccc(O)c1	-7	4	97*	66*	-11	0	37	19*	66*
CC(C)CC[n+]1ccccc1/C=C/c1ccc(N(C)C)cc1	-46	-7	55*	38*	2	-1	88*	-58*	11
O=C1NC(=Nc2ccccc2)S/C1=C\C=C\c1ccco1	3	15	13	74*	20	-1	80*	10	14
CN1CCc2c(sc(NC(=O)c3ccc(S(=O)(=O)N4CCCCCC4)cc3)c2C(N)=O)C1	-2	-4	37	22	-4	-1	x	x	x
O=S(=O)(NCCSCc1ccc(Cl)cc1Cl)c1ccc2c(c1)OCCO2	-3	-2	-3	1	9	0	x	x	x
N#Cc1c(NC(=O)c2ccc(Br)o2)n(-c2ccccc2)c2nc3ccccc3nc12	3	-11	88*	39*	2	1	94*	6	2
COc1cc(/C=C(\C#N)C(=O)c2ccc(O)c(O)c2)cc(I)c1O	-11	6	110	+	-9	2	19	-106*	57
CN(C)CCCN(C(=O)c1ccc(S(=O)(=O)N2CCc3ccccc3C2)cc1)c1nc2ccc(F)cc2s1	-10	0	57*	99*	-11	30*	-33	-1	-14

Source: PubChem BioAssay
